Test results published in ChEMBL document CHEMBL5696442, “Discovery of type II inhibitors of TGFβ-activated kinase 1 (TAK1) and mitogen-activated protein kinase kinase kinase kinase 2 (MAP4K2)” (J Med Chem, 2015).

Key:
[1] = target: Mitogen-activated protein kinase 14 (Homo sapiens, UniProt Q16539); assay: Inhibition of p38 alpha in human A-375 cells at 0.5 uM by KiNativ Profiling analysis relative to control; format: cell-based
[2] = target: Serine/threonine-protein kinase 25 (Homo sapiens) (UniProt O00506); assay: Inhibition of YSK1 ACT labeling site in human A-375 cells at 0.5 uM by KiNativ Profiling analysis relative to control; format: cell-based
Chain of Serine/threonine-protein kinase 25 (Homo sapiens) (O00506 whole entry, looked up, canonical isoform): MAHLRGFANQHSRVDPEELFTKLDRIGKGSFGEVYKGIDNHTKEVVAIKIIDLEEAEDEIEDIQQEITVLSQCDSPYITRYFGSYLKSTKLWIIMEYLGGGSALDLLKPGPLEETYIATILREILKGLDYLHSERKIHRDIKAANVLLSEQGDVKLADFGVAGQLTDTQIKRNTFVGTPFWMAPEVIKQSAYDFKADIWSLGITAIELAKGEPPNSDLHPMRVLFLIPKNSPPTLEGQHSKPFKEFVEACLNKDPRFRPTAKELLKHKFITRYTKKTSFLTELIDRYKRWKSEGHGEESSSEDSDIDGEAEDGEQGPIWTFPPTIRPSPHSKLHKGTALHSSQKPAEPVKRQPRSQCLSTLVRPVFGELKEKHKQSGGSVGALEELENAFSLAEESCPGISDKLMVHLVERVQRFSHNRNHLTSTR

[3] = target: T1, Phosphatidylinositol 4,5-bisphosphate 3-kinase catalytic subunit delta isoform (Homo sapiens) (UniProt O00329); assay: Inhibition of PIK3CD ATP labeling site in human A-375 cells at 0.05 uM by KiNativ Profiling analysis relative to control; format: cell-based
T1 sequence (whole entry): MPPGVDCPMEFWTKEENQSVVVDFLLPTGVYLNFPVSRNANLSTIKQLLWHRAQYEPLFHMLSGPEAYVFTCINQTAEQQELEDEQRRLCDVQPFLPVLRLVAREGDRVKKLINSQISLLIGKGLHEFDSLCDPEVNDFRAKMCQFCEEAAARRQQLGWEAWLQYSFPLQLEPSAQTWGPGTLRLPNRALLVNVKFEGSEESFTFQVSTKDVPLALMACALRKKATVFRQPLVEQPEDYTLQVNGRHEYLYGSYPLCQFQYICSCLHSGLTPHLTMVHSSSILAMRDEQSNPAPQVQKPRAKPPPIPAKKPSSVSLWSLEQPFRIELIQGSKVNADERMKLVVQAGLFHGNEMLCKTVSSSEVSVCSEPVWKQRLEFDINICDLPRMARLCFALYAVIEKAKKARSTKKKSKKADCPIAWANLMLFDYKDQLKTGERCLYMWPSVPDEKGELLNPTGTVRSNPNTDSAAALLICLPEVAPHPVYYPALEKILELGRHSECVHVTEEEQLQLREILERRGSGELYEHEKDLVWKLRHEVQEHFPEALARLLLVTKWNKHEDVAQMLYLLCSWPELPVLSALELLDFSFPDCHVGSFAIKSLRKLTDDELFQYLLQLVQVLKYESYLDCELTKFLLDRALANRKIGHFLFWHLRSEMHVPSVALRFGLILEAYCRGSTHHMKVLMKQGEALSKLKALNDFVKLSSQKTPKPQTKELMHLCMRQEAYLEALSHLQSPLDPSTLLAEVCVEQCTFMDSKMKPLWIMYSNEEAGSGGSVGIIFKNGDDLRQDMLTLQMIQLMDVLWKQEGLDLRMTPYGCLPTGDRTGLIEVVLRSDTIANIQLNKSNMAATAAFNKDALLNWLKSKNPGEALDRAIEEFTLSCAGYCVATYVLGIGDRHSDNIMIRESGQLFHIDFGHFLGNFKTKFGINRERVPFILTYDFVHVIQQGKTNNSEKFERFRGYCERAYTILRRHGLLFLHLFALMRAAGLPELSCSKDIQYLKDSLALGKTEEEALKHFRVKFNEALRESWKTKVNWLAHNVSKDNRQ

[4] = target: 5'-AMP-activated protein kinase catalytic subunit alpha-1 (Homo sapiens) (UniProt Q13131); assay: Inhibition of AMPKa1 Lys1 labeling site in human A-375 cells at 5 uM by KiNativ Profiling analysis relative to control; format: cell-based
Chain of 5'-AMP-activated protein kinase catalytic subunit alpha-1 (Homo sapiens) (Q13131 whole entry, looked up): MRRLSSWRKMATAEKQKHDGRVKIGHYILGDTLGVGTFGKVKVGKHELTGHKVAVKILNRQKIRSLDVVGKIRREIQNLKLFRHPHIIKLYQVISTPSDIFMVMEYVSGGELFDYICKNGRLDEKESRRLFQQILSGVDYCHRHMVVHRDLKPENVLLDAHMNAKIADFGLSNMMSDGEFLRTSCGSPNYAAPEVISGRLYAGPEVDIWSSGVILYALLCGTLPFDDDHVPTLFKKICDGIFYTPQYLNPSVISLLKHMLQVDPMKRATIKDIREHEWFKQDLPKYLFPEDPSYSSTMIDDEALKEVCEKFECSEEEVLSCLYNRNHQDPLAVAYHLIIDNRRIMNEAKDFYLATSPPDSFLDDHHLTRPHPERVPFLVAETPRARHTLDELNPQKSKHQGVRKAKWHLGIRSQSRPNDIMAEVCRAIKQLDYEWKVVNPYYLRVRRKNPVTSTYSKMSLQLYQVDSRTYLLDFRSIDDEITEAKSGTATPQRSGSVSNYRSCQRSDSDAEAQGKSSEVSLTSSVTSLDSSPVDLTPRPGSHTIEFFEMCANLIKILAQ
Summary of the method: (§1)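 Live A375 melanoma cells were treated with compound at 5 or 0.5 μM, then lysed. The lysates were labeled with a lysine-reactive ATP or ADP-biotin probe. Kinase protection from probe labeling was measured by KiNativ.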

[5] = target: Serine/threonine-protein kinase 26 (Homo sapiens) (UniProt Q9P289); assay: Inhibition of MST4 Lys2 labeling site in human A-375 cells at 0.05 uM by KiNativ Profiling analysis relative to control; format: cell-based
Chain of Serine/threonine-protein kinase 26 (Homo sapiens) (Q9P289 2-416 limits assumed): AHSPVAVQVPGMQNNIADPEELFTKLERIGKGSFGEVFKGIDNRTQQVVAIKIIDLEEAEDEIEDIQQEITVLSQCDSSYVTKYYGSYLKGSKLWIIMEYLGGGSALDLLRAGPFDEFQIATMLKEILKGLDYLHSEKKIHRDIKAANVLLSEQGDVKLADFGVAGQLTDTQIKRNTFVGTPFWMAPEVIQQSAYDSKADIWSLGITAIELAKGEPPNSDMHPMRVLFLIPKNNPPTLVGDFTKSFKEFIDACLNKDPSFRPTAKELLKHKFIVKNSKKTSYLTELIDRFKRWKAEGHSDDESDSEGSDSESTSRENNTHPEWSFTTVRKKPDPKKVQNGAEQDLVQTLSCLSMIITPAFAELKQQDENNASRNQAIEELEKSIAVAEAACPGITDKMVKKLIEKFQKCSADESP

[6] = target: Serine/threonine-protein kinase tousled-like 2 (Homo sapiens) (UniProt Q86UE8); assay: Inhibition of TLK2 Lys1 labeling site in human A-375 cells at 5 uM by KiNativ Profiling analysis relative to control; format: cell-based
Chain of Serine/threonine-protein kinase tousled-like 2 (Homo sapiens) (Q86UE8 whole entry, looked up): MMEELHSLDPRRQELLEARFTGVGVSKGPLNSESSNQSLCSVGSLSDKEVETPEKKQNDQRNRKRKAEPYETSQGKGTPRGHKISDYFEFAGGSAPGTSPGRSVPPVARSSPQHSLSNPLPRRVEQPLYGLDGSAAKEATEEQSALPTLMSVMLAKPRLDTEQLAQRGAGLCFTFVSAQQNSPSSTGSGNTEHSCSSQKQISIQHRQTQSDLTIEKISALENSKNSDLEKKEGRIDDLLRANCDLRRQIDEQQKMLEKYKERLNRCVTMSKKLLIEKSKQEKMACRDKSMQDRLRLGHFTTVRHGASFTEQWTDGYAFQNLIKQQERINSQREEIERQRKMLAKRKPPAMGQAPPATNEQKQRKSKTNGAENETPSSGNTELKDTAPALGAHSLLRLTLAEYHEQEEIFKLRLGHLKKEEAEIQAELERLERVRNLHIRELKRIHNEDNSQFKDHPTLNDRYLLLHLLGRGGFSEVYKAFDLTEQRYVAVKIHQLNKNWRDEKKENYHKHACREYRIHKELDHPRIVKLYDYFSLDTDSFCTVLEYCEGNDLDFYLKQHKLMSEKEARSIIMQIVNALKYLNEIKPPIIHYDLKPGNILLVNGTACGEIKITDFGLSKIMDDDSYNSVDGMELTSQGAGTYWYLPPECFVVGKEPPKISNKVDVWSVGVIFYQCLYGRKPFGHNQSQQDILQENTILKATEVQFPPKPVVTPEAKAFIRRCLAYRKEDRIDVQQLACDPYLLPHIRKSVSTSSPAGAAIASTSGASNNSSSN

[7] = target: Tyrosine-protein kinase ABL1 (Homo sapiens, UniProt P00519); assay: Inhibition of ABL ACT labeling site in human A-375 cells at 0.5 uM by KiNativ Profiling analysis relative to control; format: cell-based
Chain of Tyrosine-protein kinase ABL1 (P00519 whole entry): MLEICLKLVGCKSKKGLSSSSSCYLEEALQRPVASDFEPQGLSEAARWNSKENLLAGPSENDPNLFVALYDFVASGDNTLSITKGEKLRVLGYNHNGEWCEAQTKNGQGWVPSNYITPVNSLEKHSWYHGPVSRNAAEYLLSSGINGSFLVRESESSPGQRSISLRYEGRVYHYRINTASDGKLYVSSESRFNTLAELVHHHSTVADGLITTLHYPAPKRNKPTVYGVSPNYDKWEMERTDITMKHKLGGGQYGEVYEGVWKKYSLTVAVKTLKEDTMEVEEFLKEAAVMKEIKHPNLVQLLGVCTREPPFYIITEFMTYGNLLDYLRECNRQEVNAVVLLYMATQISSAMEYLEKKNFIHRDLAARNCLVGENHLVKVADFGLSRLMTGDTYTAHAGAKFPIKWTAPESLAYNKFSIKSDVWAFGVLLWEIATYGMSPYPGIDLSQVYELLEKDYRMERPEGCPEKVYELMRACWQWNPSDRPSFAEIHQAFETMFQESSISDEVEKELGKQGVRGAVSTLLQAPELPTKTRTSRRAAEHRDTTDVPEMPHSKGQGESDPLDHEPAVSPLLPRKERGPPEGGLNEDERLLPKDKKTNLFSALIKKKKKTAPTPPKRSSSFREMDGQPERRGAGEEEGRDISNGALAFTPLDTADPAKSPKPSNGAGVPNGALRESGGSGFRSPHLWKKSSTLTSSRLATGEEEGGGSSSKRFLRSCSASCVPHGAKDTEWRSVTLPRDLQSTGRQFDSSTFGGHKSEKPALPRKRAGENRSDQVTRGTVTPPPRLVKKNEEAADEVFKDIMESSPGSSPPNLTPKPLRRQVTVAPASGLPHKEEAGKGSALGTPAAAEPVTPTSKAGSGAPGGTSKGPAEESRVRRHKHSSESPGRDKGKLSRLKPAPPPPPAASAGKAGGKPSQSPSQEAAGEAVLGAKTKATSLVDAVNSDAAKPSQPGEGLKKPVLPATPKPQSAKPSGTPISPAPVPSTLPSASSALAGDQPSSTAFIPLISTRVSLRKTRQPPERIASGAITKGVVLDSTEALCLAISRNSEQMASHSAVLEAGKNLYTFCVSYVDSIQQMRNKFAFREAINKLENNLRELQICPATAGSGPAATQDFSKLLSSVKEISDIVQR
Summary of the method: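 Intact A375 melanoma cells were treated with compound at 5 or 0.5 μM, then lysed. Lysate kinases were labeled with a lysine-reactive ATP or ADP-biotin probe (KiNativ). Inhibition is read as protection of each kinase labeling site from probe labeling.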

[8] = target: Serine/threonine-protein kinase WNK4 (Homo sapiens) (UniProt Q96J92); assay: Inhibition of Wnk4 ACT labeling site in human A-375 cells at 0.5 uM by KiNativ Profiling analysis relative to control; format: cell-based
Chain of Serine/threonine-protein kinase WNK4 (Homo sapiens) (Q96J92 whole entry): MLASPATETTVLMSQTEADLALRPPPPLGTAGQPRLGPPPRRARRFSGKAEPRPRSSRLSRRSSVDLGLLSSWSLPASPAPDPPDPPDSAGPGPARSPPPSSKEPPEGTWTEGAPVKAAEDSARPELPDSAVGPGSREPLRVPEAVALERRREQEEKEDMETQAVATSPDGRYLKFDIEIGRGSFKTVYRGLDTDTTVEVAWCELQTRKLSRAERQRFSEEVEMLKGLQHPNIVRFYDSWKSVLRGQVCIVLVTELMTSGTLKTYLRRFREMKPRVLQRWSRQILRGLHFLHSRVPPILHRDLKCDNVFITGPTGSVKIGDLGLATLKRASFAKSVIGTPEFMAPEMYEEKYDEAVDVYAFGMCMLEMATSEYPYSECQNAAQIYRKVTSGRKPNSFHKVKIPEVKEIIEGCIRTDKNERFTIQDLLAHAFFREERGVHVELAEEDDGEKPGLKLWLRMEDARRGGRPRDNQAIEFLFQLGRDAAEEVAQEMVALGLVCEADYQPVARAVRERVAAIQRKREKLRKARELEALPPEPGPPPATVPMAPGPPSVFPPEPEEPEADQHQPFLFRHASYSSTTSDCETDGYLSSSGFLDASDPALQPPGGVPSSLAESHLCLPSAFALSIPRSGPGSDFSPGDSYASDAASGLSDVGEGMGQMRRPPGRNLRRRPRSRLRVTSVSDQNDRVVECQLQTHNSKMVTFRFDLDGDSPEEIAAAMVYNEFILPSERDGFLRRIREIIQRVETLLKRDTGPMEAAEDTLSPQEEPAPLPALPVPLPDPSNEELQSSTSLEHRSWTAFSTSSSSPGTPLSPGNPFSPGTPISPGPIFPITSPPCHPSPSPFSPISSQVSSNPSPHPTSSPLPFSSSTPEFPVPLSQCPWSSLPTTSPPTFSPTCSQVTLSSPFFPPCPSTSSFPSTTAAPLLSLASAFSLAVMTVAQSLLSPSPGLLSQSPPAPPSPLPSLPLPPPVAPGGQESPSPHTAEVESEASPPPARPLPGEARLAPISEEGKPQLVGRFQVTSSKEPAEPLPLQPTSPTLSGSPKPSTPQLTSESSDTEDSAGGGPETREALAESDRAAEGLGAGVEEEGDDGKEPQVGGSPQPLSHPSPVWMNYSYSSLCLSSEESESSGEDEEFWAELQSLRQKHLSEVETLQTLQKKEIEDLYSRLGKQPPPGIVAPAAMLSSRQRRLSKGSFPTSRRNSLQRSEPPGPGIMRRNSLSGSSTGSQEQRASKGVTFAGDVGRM

[9] = target: 5'-AMP-activated protein kinase catalytic subunit alpha-1 (Homo sapiens) (UniProt Q13131); assay: Inhibition of AMPKa1 ATP Loop labeling site in human A-375 cells at 0.5 uM by KiNativ Profiling analysis relative to control; format: cell-based; summary of the method: as §1
[10] = AUC last in Swiss albino mouse at 10 mg/kg, po measured upto 24 hrs by LC/MS/MS analysis; format: ADME, organism-based; details: in vivo
[11] = target: Serine/threonine-protein kinase VRK2 (Homo sapiens) (UniProt Q86Y07); assay: Inhibition of VRK2 Lys2 labeling site in human A-375 cells at 5 uM by KiNativ Profiling analysis relative to control; format: cell-based
[12] = target: Serine/threonine-protein kinase mTOR (Homo sapiens) (UniProt P42345); assay: Inhibition of FRAP ATP labeling site in human A-375 cells at 0.5 uM by KiNativ Profiling analysis relative to control; format: cell-based
Summary of the method: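 Live A375 melanoma cells were treated with compound at 0.5 or 5 μM, then lysed. Lysates were labeled with a lysine-reactive ATP or ADP-biotin probe. The read-out was protection of each kinase probe-labeling site from labeling, relative to control.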

[13] = target: Ribosomal protein S6 kinase alpha-1 (Homo sapiens) (UniProt Q15418); assay: Inhibition of RSK1 domain2 Lys2 labeling site in human A-375 cells at 5 uM by KiNativ Profiling analysis relative to control; format: cell-based
Summary of the method: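 Live A375 melanoma cells treated with compound at 5 or 0.5 μM, then lysed. Lysate kinases were labeled with a lysine-reactive ATP or ADP-biotin probe. Inhibition was read as protection of labeling sites from the probe.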

Chain of Mitogen-activated protein kinase 14 (Q16539 whole entry): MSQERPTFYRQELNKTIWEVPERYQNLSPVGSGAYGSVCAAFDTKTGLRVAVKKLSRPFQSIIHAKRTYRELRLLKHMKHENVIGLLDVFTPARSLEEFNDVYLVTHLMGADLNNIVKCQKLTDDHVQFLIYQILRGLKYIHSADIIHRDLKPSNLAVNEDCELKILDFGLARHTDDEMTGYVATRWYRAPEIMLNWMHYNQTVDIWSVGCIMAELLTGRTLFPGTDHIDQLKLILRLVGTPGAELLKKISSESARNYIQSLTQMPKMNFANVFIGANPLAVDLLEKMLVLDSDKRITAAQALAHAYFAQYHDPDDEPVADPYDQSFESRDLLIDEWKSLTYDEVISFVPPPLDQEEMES

Question: Which inhibition [1] does the source give for `CCN1CCN(Cc2ccc(NC(=O)c3ccc(C)c(Oc4ccnc5[nH]ccc45)c3)cc2C(F)(F)F)CC1` here?
Answer: The inhibition was 51.9%.

Question: And the inhibition [2]?
Answer: Its inhibition is 31.3%.

Question: What about the inhibition [3] of the same compound?
Answer: Its inhibition is 4.1%.

Question: What about the inhibition [4] of the same compound?
Answer: The inhibition was 11.6%.

Question: And the inhibition [5]?
Answer: The inhibition was -0.7%.

Question: And the inhibition [6]?
Answer: Its inhibition is 17.7%.

Question: And the inhibition [7]?
Answer: Its inhibition is greater than 98%.

Question: And the inhibition [8]?
Answer: The inhibition was 3.9%.

Question: And the inhibition [9]?
Answer: The inhibition was -0.8%.

Question: What about the AUClast [10] of the same compound?
Answer: Its AUClast is 1369 ng·h/mL.

Question: What about the inhibition [11] of the same compound?
Answer: The inhibition was 12.7%.

Question: What about the inhibition [12] of the same compound?
Answer: The inhibition was -3%.

Question: What about the inhibition [13] of the same compound?
Answer: Its inhibition is 1.8%.

Question: Which inhibition [1] does the source give for `CCN1CCN(Cc2ccc(NC(=O)c3ccc(C)c(/C=C/c4cnc5[nH]ccc5c4OC)c3)cc2C(F)(F)F)CC1` here?
Answer: The inhibition was 69.2%.

Question: And the inhibition [2]?
Answer: Its inhibition is 18.3%.

Question: What about the inhibition [3] of the same compound?
Answer: Its inhibition is 24.3%.

Question: And the inhibition [4]?
Answer: The inhibition was 37%.

Question: What about the inhibition [5] of the same compound?
Answer: Its inhibition is 9.1%.

Question: What about the inhibition [6] of the same compound?
Answer: Its inhibition is 27.5%.

Question: What about the inhibition [7] of the same compound?
Answer: Its inhibition is greater than 98%.

Question: And the inhibition [8]?
Answer: The inhibition was 6.9%.

Question: What about the inhibition [9] of the same compound?
Answer: Its inhibition is -2.7%.

Question: And the AUClast [10]?
Answer: Its AUClast is 295 ng·h/mL.

Question: What about the inhibition [11] of the same compound?
Answer: Its inhibition is 21.5%.

Question: And the inhibition [12]?
Answer: Its inhibition is 0.8%.

Question: And the inhibition [13]?
Answer: The inhibition was 3.9%.
